Activity calls are given as the source filed them. The calls are words filed in the database; no cut-off is given here.
How the values were obtained:
[1] = tested on: Rattus norvegicus; test: Antihyperlipidemic activity in HFD-induced hyperlipidemic Charles Foster rat assessed as decrease in serum total cholesterol level at 100 mg/kg, po administered for 4 weeks relative to control; assay type: functional; design: scale not given: the % may be the effect or the level left
Summary of the method: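 Male Charles Foster rats (200−225 g): high-fat diet 4 weeks, then diet plus daily dosing 4 weeks. Overnight fast, retro-orbital blood in EDTA (3 mg/mL blood), centrifuged to serum. TC, PL, TG in mg/dL; LCAT as nmol cholesterol released/h/L plasma. Mean ± SD; dosed groups compared with high-fat group, P by significance levels.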

[2] = tested on: Rattus norvegicus; test: Antihyperlipidemic activity in po dosed Triton WR-1339-induced hyperlipidemic rat assessed as increase in PHLA; assay type: functional, organism-based
Summary of the method: (§1)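 Triton WR-1339 given to rats to induce hyperlipidemia; oral dosing. Plasma TC, PL, TG in mg/dL; PHLA as […]/h/mL plasma. Mean ± SD of six rats; Triton group compared with control, Triton plus dosed group compared with Triton group.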

[3] = tested on: Rattus norvegicus; test: Antihyperlipidemic activity in po dosed Triton WR-1339-induced hyperlipidemic rat assessed as decrease in plasma phospholipid level; assay type: functional, organism-based; summary of the method: as §1
[4] = tested on: Rattus norvegicus; test: Antiobesity activity in HFD-induced hyperlipidemic Charles Foster rat assessed as decrease in perirenal fat-pad at 100 mg/kg, po administered for 4 weeks; assay type: functional, organism-based; design: dose 100 mg/kg
Summary of the method: (§2)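 Adult male Charles Foster rats given high-fat or normal diet 4 weeks, then diet plus vehicle or daily dosing 4 more weeks, sacrificed at week 8. Body weight gain, food intake, food efficiency ratio (weight gain/food intake over the period), and mesenteric, gonadal, inguinal and perirenal fat-pad weights recorded; mean ± SD, n = 6.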

[5] = tested on: Rattus norvegicus; test: Antihyperlipidemic activity in HFD-induced hyperlipidemic Charles Foster rat assessed as increase in plasma HDL-apoprotein level at 100 mg/kg, po administered for 4 weeks relative to control; assay type: functional
Summary of the method: (§3)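 After 4 weeks high-fat feeding plus 4 weeks daily dosing, overnight fast, retro-orbital blood into EDTA tubes. Serum split into VLDL, LDL and HDL by polyanionic precipitation; each fraction assayed for TC, PL, TG and apoprotein (mg/dL plasma). Pooled data from 6 rats/group, mean ± SD, dosed groups compared with high-fat group.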

[6] = tested on: Rattus norvegicus; test: Antihyperlipidemic activity in HFD-induced hyperlipidemic Charles Foster rat assessed as increase in deoxycholic acid excretion in feces at 100 mg/kg/day, po administered for 4 weeks measured after 30 days relative to control; assay type: functional
Summary of the method: (§4)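 Rats fed high-fat diet 4 weeks, then diet plus daily dosing 4 weeks. Cholic and deoxycholic acid excreted in feces measured; dosed groups compared with high-fat group, control compared with high-fat group.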

[7] = tested on: Rattus norvegicus; test: Antihyperlipidemic activity in HFD-induced hyperlipidemic Charles Foster rat assessed as increase in plasma HDL-triglyceride level at 100 mg/kg, po administered for 4 weeks relative to control; assay type: functional; summary of the method: as §3
[8] = tested on: Rattus norvegicus; test: Antihyperlipidemic activity in Triton WR-1339-induced hyperlipidemic rat assessed as decrease in plasma total cholesterol level at 150 mg/kg, po; assay type: functional
Summary of the method: (§5)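 Separate set of Triton WR-1339-induced hyperlipidemic rats, oral doses of 50, 100 and 150 mg/kg. Plasma TC, PL, TG in mg/dL; PHLA as […]/h/mL plasma. Mean ± SD of six rats versus Triton group.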

[9] = tested on: Rattus norvegicus; test: Antihyperlipidemic activity in HFD-induced hyperlipidemic Charles Foster rat assessed as decrease in plasma VLDL-apoprotein level at 100 mg/kg, po administered for 4 weeks relative to control; assay type: functional; design: scale not given: the % may be the effect or the level left; summary of the method: as §3
[10] = tested on: Rattus norvegicus; test: Antihyperlipidemic activity in HFD-induced hyperlipidemic Charles Foster rat assessed as increase in cholic acid excretion in feces at 100 mg/kg/day, po administered for 4 weeks measured after 30 days relative to control; assay type: functional; summary of the method: as §4
[11] = tested on: Rattus norvegicus; test: Antihyperlipidemic activity in Triton WR-1339-induced hyperlipidemic rat assessed as decrease in plasma total cholesterol level at 100 mg/kg, po relative to control; assay type: functional; design: scale not given: the % may be the effect or the level left; summary of the method: as §1
[12] = tested on: Rattus norvegicus; test: Antihyperlipidemic activity in HFD-induced hyperlipidemic Charles Foster rat assessed as decrease in plasma VLDL-triglyceride level at 100 mg/kg, po administered for 4 weeks relative to control; assay type: functional; design: scale not given: the % may be the effect or the level left; summary of the method: as §3
[13] = tested on: Rattus norvegicus; test: Antihyperlipidemic activity in Triton WR-1339-induced hyperlipidemic rat assessed as decrease in plasma phospholipid level at 150 mg/kg, po; assay type: functional; summary of the method: as §5
[14] = tested on: Rattus norvegicus; test: Antihyperlipidemic activity in HFD-induced hyperlipidemic Charles Foster rat assessed as decrease in plasma LDL-phospholipid level at 100 mg/kg, po administered for 4 weeks relative to control; assay type: functional; design: scale not given: the % may be the effect or the level left; summary of the method: as §3
[15] = tested on: Rattus norvegicus; test: Toxicity in HFD-induced hyperlipidemic Charles Foster rat assessed as decrease in food intake at 100 mg/kg, po administered for 4 weeks; assay type: organism-based; design: dose 100 mg/kg, route oral; conditions: in vivo, 672 h
Summary of the method: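 Adult male Charles Foster rats (200−225 g) were kept at 25−26 °C, 50−70% humidity, and a 12/12 h light/dark cycle. They were fed a high-fat diet for 4 weeks to induce hyperlipidemia, then given high-fat diet plus test agent at 100 mg/kg/d for another 4 weeks. Food intake was recorded over the experimental period, with n = 6 per group, and animals were sacrificed after 8 weeks.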

[16] = tested on: Rattus norvegicus; test: Antihyperlipidemic activity in po dosed Triton WR-1339-induced hyperlipidemic rat assessed as increase in LCAT enzyme level; assay type: functional, organism-based; summary of the method: as §1
[17] = tested on: Rattus norvegicus; test: Toxicity in HFD-induced hyperlipidemic Charles Foster rat assessed as mortality at 100 mg/kg/day, po administered for 4 weeks; assay type: organism-based; design: route oral; conditions: in vivo, 672 h
Summary of the method: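 Male Charles Foster rats (200−225 g) were fed a high-fat diet for 4 weeks, then dosed at 100 mg/kg/d alongside the same diet for 4 more weeks. Survival was monitored. After an overnight fast, blood was drawn and the animals were sacrificed. Macroscopic inspection and autopsy were then performed, with n = 6 per group.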

[18] = tested on: Rattus norvegicus; test: Antihyperlipidemic activity in Triton WR-1339-induced hyperlipidemic rat assessed as decrease in plasma triglyceride level at 150 mg/kg, po; assay type: functional; summary of the method: as §5
[19] = tested on: Rattus norvegicus; test: Antihyperlipidemic activity in HFD-induced hyperlipidemic Charles Foster rat assessed as decrease in macrovesicular steatosis at 100 mg/kg, po administered for 4 weeks by light microscopic analysis; assay type: functional, organism-based; design: dose 100 mg/kg
Summary of the method: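 Rats on high-fat diet 4 weeks, then diet plus daily dosing for another 4 weeks before sacrifice. Liver sections 4 μm thick, stained with Ehrlich's hematoxylin and eosin, examined by light microscope for centrilobular macrovesicular steatosis.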

[20] = tested on: Rattus norvegicus; test: Antihyperlipidemic activity in HFD-induced hyperlipidemic Charles Foster rat assessed as decrease in plasma VLDL-phospholipid level at 100 mg/kg, po administered for 4 weeks relative to control; assay type: functional; design: scale not given: the % may be the effect or the level left; summary of the method: as §3
[21] = tested on: Rattus norvegicus; test: Antihyperlipidemic activity in HFD-induced hyperlipidemic Charles Foster rat assessed as decrease in plasma LDL-apoprotein level at 100 mg/kg, po administered for 4 weeks relative to control; assay type: functional; design: scale not given: the % may be the effect or the level left; summary of the method: as §3
[22] = tested on: Rattus norvegicus; test: Antiobesity activity in HFD-induced hyperlipidemic Charles Foster rat assessed as decrease in body weight at 100 mg/kg, po administered for 4 weeks; assay type: functional, organism-based; design: dose 100 mg/kg; summary of the method: as §2
[23] = tested on: Rattus norvegicus; test: Antihyperlipidemic activity in HFD-induced hyperlipidemic Charles Foster rat assessed as decrease in plasma LDL-triglyceride level at 100 mg/kg, po administered for 4 weeks relative to control; assay type: functional; design: scale not given: the % may be the effect or the level left; summary of the method: as §3
[24] = tested on: Rattus norvegicus; test: Antihyperlipidemic activity in po dosed Triton WR-1339-induced hyperlipidemic rat assessed as decrease in plasma total cholesterol level; assay type: functional, organism-based; summary of the method: as §1
[25] = tested on: Rattus norvegicus; test: Antihyperlipidemic activity in Triton WR-1339-induced hyperlipidemic rat assessed as decrease in plasma triglyceride level at 50 mg/kg, po; assay type: functional; summary of the method: as §5
[26] = tested on: Rattus norvegicus; test: Antihyperlipidemic activity in Triton WR-1339-induced hyperlipidemic rat assessed as decrease in plasma phospholipid level at 50 mg/kg, po; assay type: functional; summary of the method: as §5

| SMILES | Activity [1] [%] | Activity [2] | Activity [3] | Activity [4] | Activity [5] [%] | Activity [6] [%] | Activity [7] [%] | Activity [8] [mg/dL] | Activity [9] [%] | Activity [10] [%] | Activity [11] [%] | Activity [12] [%] | Activity [13] [mg/dL] | Activity [14] [%] | Activity [15] | Activity [16] | Activity [17] | Activity [18] [mg/dL] | Activity [19] | Activity [20] [%] | further results |
| --- | --- | --- | --- | --- | --- | --- | --- | --- | --- | --- | --- | --- | --- | --- | --- | --- | --- | --- | --- | --- | --- |
| CCOC(=O)C(C)Oc1ccc(C(c2cn(CC)c3ccccc23)c2cn(CC)c3ccccc23)cc1 (configuration not stated) | 25 | Dose-dependent effect | Dose-dependent effect | Active | 16 | 28 | 11 | 33 | 26 | 26 | 22 | 24 | 29 | 25 | Non-toxic | Dose-dependent effect | Non-toxic | 26 | Active | 16 | Activity [21]: 25%; Activity [22]: Active; Activity [23]: 21%; Activity [24]: Dose-dependent effect; Activity [25]: 12 mg/dL; Activity [26]: 15 mg/dL |
| CCOC(=O)CCCOc1ccc(C(c2cn(C)c3ccccc23)c2cn(C)c3ccccc23)cc1 | 28 | Dose-dependent effect | Dose-dependent effect | Active | 14 | 31 | 14 | 35 | 33 | 21 | 20 | 17 | 29 | 20 | Non-toxic | Dose-dependent effect | Non-toxic | 27 | Active | 11 | Activity [21]: 21%; Activity [22]: Active; Activity [23]: 25%; Activity [24]: Dose-dependent effect; Activity [25]: 13 mg/dL; Activity [26]: 16 mg/dL |

From ChEMBL document CHEMBL2029264, “Indole-based fibrates as potential hypolipidemic and antiobesity agents” (J Med Chem, 2012)
